Measurements as given in publication PMC3741069 (Biochemistry, 2013).
Changes are numbered by the printed parent chain.

Legend:
Assay in all cases: spectral perturbation titration
Assay type in all cases: binding
nitrate reductase (NarB) [1] = biological target: T1, nitrate reductase (NarB) (Synechococcus elongatus, UniProt P39458, K72R)
T1 sequence (P39458 15-729 K72R): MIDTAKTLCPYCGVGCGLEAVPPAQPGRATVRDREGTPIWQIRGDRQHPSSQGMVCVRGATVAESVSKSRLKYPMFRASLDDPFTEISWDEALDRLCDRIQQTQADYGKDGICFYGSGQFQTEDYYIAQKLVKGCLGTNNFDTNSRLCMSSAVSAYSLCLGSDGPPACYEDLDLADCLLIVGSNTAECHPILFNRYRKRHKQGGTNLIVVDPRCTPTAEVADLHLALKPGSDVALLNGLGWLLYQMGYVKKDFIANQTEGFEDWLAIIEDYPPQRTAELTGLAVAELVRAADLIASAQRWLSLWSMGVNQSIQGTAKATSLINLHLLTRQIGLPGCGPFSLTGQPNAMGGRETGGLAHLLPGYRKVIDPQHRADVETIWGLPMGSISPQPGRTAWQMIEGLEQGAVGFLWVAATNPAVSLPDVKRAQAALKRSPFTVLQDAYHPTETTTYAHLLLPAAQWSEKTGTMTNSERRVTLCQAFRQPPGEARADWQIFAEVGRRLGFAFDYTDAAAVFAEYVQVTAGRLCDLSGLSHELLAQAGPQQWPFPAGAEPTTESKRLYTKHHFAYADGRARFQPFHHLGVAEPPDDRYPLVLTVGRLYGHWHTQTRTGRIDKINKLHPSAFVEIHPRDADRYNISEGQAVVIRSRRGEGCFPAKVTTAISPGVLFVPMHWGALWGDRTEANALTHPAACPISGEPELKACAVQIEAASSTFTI
How it was run: (§1)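 Single-residue NarB variants were made by site-directed mutagenesis and expressed and purified as for wild type (His6, Co affinity, DEAE, gel filtration). Complex formation with ferredoxin or nitrate was followed by difference absorbance at variant-specific wavelength pairs chosen for signal:noise. The change at saturating nitrate was taken as 100% complex. Kd came from fitting perturbation magnitude against ligand concentration to a single binding isotherm.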

nitrate reductase (NarB) [2] = biological target: T2, nitrate reductase (NarB) (Synechococcus elongatus, UniProt P39458, K72Q)
T2 sequence (P39458 15-729 K72Q): T1 sequence (P39458 15-729 K72R) with R58Q
How it was run: as §1

nitrate reductase (NarB) [3] = biological target: T3, nitrate reductase (NarB) (Synechococcus elongatus, UniProt P39458, K144R)
T3 sequence (P39458 15-729 K144R): T1 sequence (P39458 15-729 K72R) with R58K, K130R
How it was run: as §1

With `O=[N+]([O-])O` [nitrate] the Kd (nitrate reductase (NarB) [1]) was 15.5 ± 5 µM, the Kd (nitrate reductase (NarB) [2]) was 8 ± 2.3 µM and the Kd (nitrate reductase (NarB) [3]) was 13.4 ± 3 µM.
